From publication PMC7114156 (Antiviral Research, 2009)
“And” between values parts separate entries of the source, which are not always exact repeats. Equal values may be shown once. Marks after values point to notes of the source that are not given here.

Assays:
[1] = system: SV40 strain Pa-57; experiment: SV40 assay: SV40 replication in Vero cells, viral DNA by qPCR; type: cell-based; settings: ratio proportional to viral DNA per cell
Method in brief: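 Vero cells at 2 × 10^4 cells/well were allowed to adhere for 4 h. They were infected with SV40 strain Pa-57 at MOI 0.1 for 2 h. Inoculum was removed and test compound added at 100 to 0.003 μM for 3 days. SV40 DNA was read by qPCR, and growth by MTS in parallel on uninfected cells. The SV40 DNA/MTS ratio was expressed as % of untreated control.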

[2] = system: HIV-1; experiment: HIV-1 infection in PBMCs; type: cell-based
[3] = system: IM9 cells; experiment: Growth of IM9 cell line; type: cell-based, human
[4] = system: HPV-16; experiment: HPV DNA by qPCR in W12-20850 cells; type: cell-based
[5] = system: CIN612 cells; experiment: Growth of CIN612 cells, MTS; type: cell-based, human
[6] = system: WI38 VA13; experiment: Growth of WI38 VA13; type: cell-based, human
Method in brief: (§1)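 Cell lines carrying integrated viral genomes were plated in 96-well plates in medium with test compound. Growth was read by ATP luminescence (CellTiter-Glo) for HEK293 and WI38 VA13, and by MTS reduction (A490 after 2 h at 37 °C) for Namalwa, W12 20861, SiHa, Caski and HeLa. K and Imax came from a fit to a modified Hill equation.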

[7] = system: Namalwa; experiment: Growth of Namalwa; type: cell-based, human; settings: 72 h
Method in brief: as §1

[8] = system: Jurkat; experiment: Growth of Jurkat, MTS; type: cell-based, human; settings: 72 h
Method in brief: (§2)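 Cells were plated in 96-well plates in medium holding serial dilutions of test compound, 1 nM to 10 μM, with DMSO ≤1% (v/v) final. Growth was read by MTS after 72 h at 37 °C: 2 h with reagent plus phenazine methosulfate, then A490. K and Imax came from a fit to a modified Hill equation. Vero cells are African Green monkey.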

[9] = system: BJAB; experiment: Growth of BJAB, MTS; type: cell-based, human; settings: 72 h
Method in brief: as §2

[10] = Growth of resting PBMC, MTS; type: cell-based; settings: human, resting PBMCs
[11] = Growth of resting B cells, CTG; type: cell-based; settings: human
Method in brief: (§3)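 Primary cells were plated in 96-well plates with serial dilutions of test compound, 3 nM to 100 μM, for 72 h at 37 °C. Read-out was CTG for resting B and CD4 T cells and MTS for PBMC, WI38 and HUVEC. Purity was 90–95% for B cells and 97% for CD4 cells. Activated PBMCs were stimulated with phytohemagglutinin plus IL2.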

[12] = Growth of resting CD4 T cells, CTG; type: cell-based; settings: human
Method in brief: as §3

[13] = system: MT4 cells; experiment: Apoptosis assay; type: cell-based, human; settings: MT4, 20 h exposure
Method in brief: (§4)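 Apoptosis read as cytoplasmic histone-associated DNA fragments with a Cell Death Detection ELISA kit. Exposure was 20 h for IM9 and MT4 and 40 h for W12 and U937. A405 was read kinetically at 30 °C, and the rate per hour came from linear regression of the linear portion. A Fas-activating antibody was the positive control.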

[14] = system: U937 cells; experiment: Apoptosis assay; type: cell-based, human; settings: U937, 40 h exposure
Method in brief: as §4

[15] = system: HKC cells; experiment: mRNA measurement by RT-qPCR in HKC cells; type: cell-based, human; settings: HKC cells, 10 nM
[16] = Homo sapiens, read-out: K, Growth, MTS
[17] = Homo sapiens, read-out: K, growth, MTS
[18] = 24 h, not significantly different from 1

## O=C(N[C@@H]1CCCc2c1[nH]c1ccc(Cl)cc21)c1ccccn1 [GSK983, N-[(1R)-6-Chloro-2,3,4,9-tetrahydro-1H-carbazol-1-yl]-2-pyridinecarboxamide]
[1]
  Imax for reduction of the ratio SV40 DNA / MTS activity of Vero cells: 79 ± 2%
  K for reduction of the ratio SV40 DNA / MTS activity of Vero cells: 12 ± 2 nM
[2]; at concentrations below 1 μM
  Susceptibility of HIV: not susceptible
[2]; concentration range 1 nM to 100 μM
  Inhibition of HIV-1 infection in PBMCs: 50% inhibition in the micromolar range
[3]; Homo sapiens, IM-9, 72 h, read-out: K, cell line growth
  EC50: 16 ± 2 nM
[3]; IM9 (EBV) vs activated B cell
  Selectivity index: >620 ± 80
[3]; IM9, 3 days, higher concentrations
  Outcome of growth inhibition over time: cell death
[4]; HPV DNA qPCR in W12-20850 vs HKC
  Selectivity index: 12,000 ± 4,000
[4]; W12-20850, HPV type 16
  Imax, HPV DNA, qPCR: 85 ± 2%
[4]; W12-20850, read-out: K, HPV DNA, qPCR
  EC50: 3.3 ± 0.5 nM
[4]; W12 cells, at 100 nM GSK983, reduced from 460
  HPV copy number, expressed as HPV genomes per actin gene: 150 HPV genomes per actin gene
[5]; CIN612
  Imax, Growth, MTS: 70 ± 1%
[5]; [16]
  EC50: 2.8 ± 0.1 nM
[6]; Homo sapiens, WI-38 VA13, 72 h, read-out: K, Growth, CTG
  EC50: 16 ± 5 nM
[6]; WI38 VA13, SV40 integrated, 72 h
  Imax, Growth, CTG: 28% and 28 ± 2%
[7]; [16]
  EC50: 10 ± 2 nM
[7]; Namalwa, EBV integrated
  Imax, Growth, MTS: 66% and 66 ± 2.5%
[8]; [17]
  EC50: 52 ± 3 nM
[8]; T lymphoblast
  Imax, Growth, MTS: 51 ± 1%
[9]; B lymphoblast
  Imax, Growth, MTS: 84 ± 1.5%
[9]; [17]
  EC50: 9 ± 0.6 nM
[10]
  CC50 at 72 h: 520000 nM
[11]
  CC50 at 72 h: > 10000 nM
[12]
  CC50 at 72 h: 60000 nM
[13]
  Apoptosis: induced apoptosis
[14]
  Apoptosis: apoptosis did not occur
[15]; 24 h
  Fold increase due to GSK983, ABCD1 mRNA: 2.0 fold
  Fold increase due to GSK983, ABCG1 mRNA: 2.5 fold
  Fold increase due to GSK983, ADAMTS5 mRNA: 2.6 fold
  Fold increase due to GSK983, BIK mRNA: 2.2 fold
  Fold increase due to GSK983, MDM2 mRNA: 2.1 fold
  Fold increase due to GSK983, MGP mRNA: 1.9 fold
[15]; [18]
  Fold increase due to GSK983, CDKN1A mRNA: 1.7 ^b fold
  Fold increase due to GSK983, CSF2 mRNA: 1 ^b fold
  Fold increase due to GSK983, IFI6 mRNA: 1.3 ^b fold
  Fold increase due to GSK983, IFI16 mRNA: 2.3 ^b fold
  Fold increase due to GSK983, MMP1 mRNA: 5.8 ^b fold
[15]; 48 h
  Fold increase due to GSK983, ABCD1 mRNA: 4.5 fold
  Fold increase due to GSK983, ABCG1 mRNA: 3.1 fold
  Fold increase due to GSK983, ADAMTS5 mRNA: 2.3 fold
